An excerpt weighted towards active compounds, which were near 6.4% of everything screened.
Ecoli WT expand: blocks growth of wild type E. coli BW25113; OD600 absorbance; growth inhibition, % at 100 µM; 98,000 compounds, 0.15% hits; AID 710;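 active = growth inhibition above about 50% at one test dose, limit read from the data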;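 also: growth measured after 20 h incubation at 37 °C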
H69AR growth 86K: blocks growth of human H69AR lung tumor cells; H69AR lung tumor viability, ATP luminescence, 72 h; stronger effect = lower value; viability, % at 10 µM; 85,000 compounds, 6% hits; AID 598;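 active = viability at or below 40%; inactive = viability above 40%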;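 also: multidrug resistant small cell line overexpressing MRP-1 efflux transporter; 100% = mean luminescence of untreated control wells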
HUVEC inhibit: blocks proliferation of human endothelial cells | HUVEC proliferation, CellTiter-Glo luminescence, 72 h; stronger effect = lower value | viability, % at 10 µM (by protocol) | 86,000 compounds, 1.1% hits;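 active = viability at or below 30%; inactive = viability above 30%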;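 also: 100% = median luminescence of DMSO-only cell control wells on each plate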
Lung fibro prol: blocks proliferation of human lung fibroblasts | LL 47 human lung fibroblast viability, ATP luminescence; stronger effect = lower value | 85,000 compounds, 1.1% hits | viability, % at 10 µM;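 active = viability at or below 50% in the single dose screen; inactive = viability above 50%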;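 also: compound exposure lasted 72 h before the ATP readout; 100% = median luminescence of untreated cell-only wells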
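Material: Human LL 47 lung fibroblast cells | Input: 1,150 cells/well | Buffer or medium: IMEM plus 15% FBS | Compound dosing: 0.1% DMSO in all compound wells | Times: Overnight cell rest, 72 h compound treatment at 37 °C | Signal: CellTiter-Glo luminescence measuring cellular ATP | Measure: % viability versus median cells-only luminescence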
Ecoli tolC: growth inhibitors of E. coli BW25113 tolC mutant; 65,000 compounds, 2.2% hits; AID 573; growth inhibition, % at 10 µM (by protocol); OD615;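 active = growth inhibition at or above a cutoff equal to the mean over every tested compound plus 3 SD, cut at about 60% in these data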;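 also: growth measured after 20 h incubation at 37 °C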
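Test system: E. coli BW25113 ΔtolC::kan bacteria; incubation: 37 °C, 20 h exposure; medium: LB broth supplemented with 50 µg/mL kanamycin; read-out basis: percent growth inhibition; signal: A615 absorbance measurement; compound: 10 µM final, single dose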
Jurkat viability: cytotoxicity toward Jurkat cells; Jurkat E6.1 viability, ATP luminescence, 48 h; inhibition, % at 4 µM; 56,000 compounds, 1.2% hits;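 active = inhibition above the mean inhibition of all tested compounds plus 3 SD, cut at about 28% in these data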
An asterisk follows results filed as active.

How did CCOC(=O)c1sc(NC(=O)CSc2nccc(C)n2)c(C#N)c1C do in these assays?
Ecoli WT expand: 0; H69AR growth 86K: 7.2*; HUVEC inhibit: 89; Lung fibro prol: 95

What do the screens show for `Cn1cc(C2NC(=O)c3c(sc4c3CCCC4)N2)c2ccccc21` (configuration not stated)?
H69AR growth 86K: 28*; HUVEC inhibit: 85; Lung fibro prol: 91; Ecoli tolC: 3; Jurkat viability: -2

What do the screens show for `CN(C)C=NC(=O)c1ccc(N2CCN(c3ncc(C(F)(F)F)cc3Cl)CC2)cc1`?
Ecoli WT expand: -2; H69AR growth 86K: 47; HUVEC inhibit: 95; Lung fibro prol: 93

Results for Cc1cc(Cl)c(S(=O)(=O)N2CCCCCC2)cc1OCC(=O)NC1CCCCC1 ?
Ecoli WT expand: -13; H69AR growth 86K: 82; HUVEC inhibit: 78; Lung fibro prol: 91

What do the screens show for `CC(C)COc1ccc(-c2nnc(-c3ccco3)o2)cc1`?
Ecoli WT expand: -17; H69AR growth 86K: 85; HUVEC inhibit: 103; Lung fibro prol: 97; Ecoli tolC: 61*; Jurkat viability: -3

Results for CCCNC(=O)c1cc2nc(-c3ccccc3)cc(C(F)(F)F)n2n1 ?
H69AR growth 86K: 94; HUVEC inhibit: 88; Lung fibro prol: 97

How did Cc1csc(Sc2ccc([N+](=O)[O-])cc2C(=O)OCC(=O)NC2CCCC(C)C2C)n1 (configuration not stated) do in these assays?
Ecoli WT expand: 0; H69AR growth 86K: 8.4*; HUVEC inhibit: 97; Lung fibro prol: 101

Results for CCc1nc2cc(CC(=O)O)ccc2o1 ?
Ecoli WT expand: 2

What do the screens show for `O=c1[nH]c(N2CCN(c3ccccc3)CC2)nc2c1CCCC2`?
Ecoli WT expand: -5; H69AR growth 86K: 21*; HUVEC inhibit: 77; Lung fibro prol: 100

How did CCOc1ccccc1C1CC(=O)Nc2cc3c(cc21)OCCO3 (configuration not stated) do in these assays?
Ecoli WT expand: -5; H69AR growth 86K: 30*; HUVEC inhibit: 51; Lung fibro prol: 61; Ecoli tolC: 12; Jurkat viability: 95*

Results for O=C(CSc1nnc(-c2ccc(OC(F)F)cc2)o1)NC(=O)NCc1ccco1 ?
Ecoli WT expand: -13; H69AR growth 86K: 86; HUVEC inhibit: 92; Ecoli tolC: -1; Jurkat viability: 1

What do the screens show for `COc1cc(C(=O)N2c3ccccc3CC2C)cc(OC)c1OC` (configuration not stated)?
Ecoli WT expand: 5; H69AR growth 86K: 38*; HUVEC inhibit: 93; Lung fibro prol: 95; Ecoli tolC: 4; Jurkat viability: 0

What do the screens show for `O=C(c1cccs1)N(C(=O)c1cccs1)c1ccc(Br)cn1`?
Ecoli WT expand: 15; H69AR growth 86K: 27*; HUVEC inhibit: 79; Lung fibro prol: 91

Results for NC(=O)C1CCN(Cc2nc(-c3ccccc3)no2)CC1 ?
Ecoli WT expand: 3; H69AR growth 86K: 86; HUVEC inhibit: 94; Lung fibro prol: 106; Ecoli tolC: -5; Jurkat viability: -7

How did Cc1cc2cc(CN(Cc3ccc4c(c3)OCO4)C(=O)c3ccco3)c(=O)[nH]c2cc1C do in these assays?
Ecoli WT expand: -12; H69AR growth 86K: 33*; HUVEC inhibit: 74; Lung fibro prol: 96; Ecoli tolC: 53; Jurkat viability: -2

What do the screens show for `CC(C)CCN1CN(S(=O)(=O)c2cccs2)c2nc3ccccc3nc21`?
Ecoli WT expand: -5; H69AR growth 86K: 37*; HUVEC inhibit: 80; Lung fibro prol: 94

What do the screens show for `CCc1nnc(NC2=NCCC2)s1`?
Ecoli WT expand: 2; H69AR growth 86K: 102; HUVEC inhibit: 90; Lung fibro prol: 100; Ecoli tolC: 3; Jurkat viability: -2

What do the screens show for `COc1cc(-c2nc3ccccn3c2/N=C/c2ccccc2)ccc1O`?
Ecoli WT expand: -5

What do the screens show for `COc1ccc2c(=O)c3c(=O)n(Cc4ccco4)c(-c4cc(OC)c(OC)c(OC)c4)nc3oc2c1`?
H69AR growth 86K: 13*; HUVEC inhibit: 70; Lung fibro prol: 78; Ecoli tolC: -10; Jurkat viability: -1

How did COC(=O)c1cc(S(=O)(=O)N2CCOCC2)ccc1Sc1ccccc1N do in these assays?
Ecoli WT expand: -1; Ecoli tolC: 8

What do the screens show for `O=C(N/C=N/OCc1ccc(Cl)cc1Cl)NOCc1ncc(C(F)(F)F)cc1Cl`?
Ecoli WT expand: -1; H69AR growth 86K: 89; HUVEC inhibit: 61; Lung fibro prol: 88

Results for Cc1cccc(OCCCN2CCCCCC2)c1 ?
Ecoli WT expand: 2; H69AR growth 86K: 83; HUVEC inhibit: 106; Lung fibro prol: 105; Ecoli tolC: -9; Jurkat viability: 1

Results for CC(NCCC(c1ccccc1)c1ccccc1)c1ccccc1 (configuration not stated) ?
H69AR growth 86K: 0.2*; HUVEC inhibit: 26*; Lung fibro prol: 2.7*; Ecoli tolC: 16

What do the screens show for `O=C(/C=C/c1ccccc1)CC(O)(c1ccccc1)C(F)(F)F` (configuration not stated)?
Ecoli WT expand: 8; H69AR growth 86K: 2.0*; HUVEC inhibit: 26*; Lung fibro prol: 35*

How did COc1ccc(-c2nnc(SCC(=O)c3[nH]c(C)c(C(C)=O)c3C)o2)cc1 do in these assays?
Ecoli WT expand: -15; H69AR growth 86K: 5.3*; HUVEC inhibit: 53; Lung fibro prol: 60; Ecoli tolC: -4; Jurkat viability: 1

How did CCCOc1ccc(-c2cnc(N)s2)cc1 do in these assays?
Ecoli WT expand: 12

What do the screens show for `CCC1(C)Cc2c(sc3c2c(=O)n(C)c2nnc(SCc4ccccc4)n32)CO1` (configuration not stated)?
Ecoli WT expand: -2; H69AR growth 86K: 15*; HUVEC inhibit: 70; Lung fibro prol: 100; Ecoli tolC: 7

Results for CCCCOC(=O)CSC1=C(C#N)C(c2ccc3c(c2)OCO3)CC(=O)N1 (configuration not stated) ?
Ecoli WT expand: -8; H69AR growth 86K: 88; HUVEC inhibit: 92; Lung fibro prol: 100; Ecoli tolC: 9

How did O=C(c1ccc(F)cc1)N1CCN(c2cc(N3CCCCC3)c(F)cc2[N+](=O)[O-])CC1 do in these assays?
Ecoli WT expand: -14

How did CCc1ccc2[nH]c(=O)c(CN(Cc3ccco3)S(=O)(=O)c3ccc4c(c3)OCCO4)cc2c1 do in these assays?
Ecoli WT expand: -10; H69AR growth 86K: 23*; HUVEC inhibit: 71; Lung fibro prol: 73; Ecoli tolC: -18; Jurkat viability: -4

What do the screens show for `CCOC(=O)N1CCN(C(=O)c2ccc3c(=O)n(CCC4=CCCCC4)c(=S)[nH]c3c2)CC1`?
Ecoli WT expand: -2; H69AR growth 86K: 43; HUVEC inhibit: 78; Lung fibro prol: 91; Ecoli tolC: -14; Jurkat viability: -4

How did Cc1nc2ccc(NS(=O)(=O)c3ccc(C)c(C)c3)cc2s1 do in these assays?
Ecoli WT expand: 1

Screens: PubChem, several laboratories
